Experiments:
Nucleic Acid = test: Drug concentration required to produce 50% inhibition of fluorescence bound ethidium to CT-DNA (1.26:1) (+/-SEM 5%); assay type: functional; details: Bos taurus
Method in brief: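 Ethidium displacement: 1 μM CT-DNA with 1.26 μM ethidium bromide; conjugate stock added serially. Fluorescence was read at excitation 546 nm and emission 595 nm. The value is the conjugate concentration cutting DNA-bound ethidium fluorescence by 50%. Mean of three determinations (±5%).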

CHO [1] = test: Cellular uptake of conjugates in CHO cells at a concentration of 0.5 uM (+/-15% SEM); assay type: functional, cell-based; details: Cricetulus griseus
Method in brief: (§1)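 Conjugates added 24 h after seeding (1 × 10^5 cells/mL, RPMI 1640 with 10% FCS and 2 mM aminoguanidine; proline added for CHO-MG) and left for 24 h. Cells were washed in 0.14 M NaCl, sonicated in 0.2 N HClO4/2 M NaCl and held 16 h at 4 °C. Conjugate in the supernatant was measured by fluorimetry against standards and expressed per mg protein (Folin). Mean of three determinations (±15%).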

CHO-MG [2] = test: In vitro 50% cell growth inhibition by the compound in CHO-MG cells; assay type: functional, cell-based; details: Cricetulus griseus
Method in brief: (§2)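 CHO or CHO-MG cells were trypsinized and plated singly at 2 × 10^3 cells/mL in RPMI 1640/10% FCS with 2 mM aminoguanidine (proline for CHO-MG). Conjugates were added after overnight incubation, with 48 h exposure. Growth was read by MTT formazan absorbance at 540 nm relative to untreated controls. The value is the concentration giving 25% or 50% growth inhibition.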

CHO-MG [3] = test: Cellular uptake of conjugates in CHO-MG cells at a concentration of 0.5 uM (+/-15% SEM); assay type: functional, cell-based; details: Cricetulus griseus; method in brief: as §1
L1210 [4] = test: In vitro 50% cell growth inhibition by the compound in L1210 cells; assay type: functional, cell-based; details: Mus musculus
Method in brief: (§3)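 L1210 cells were seeded at 5 × 10^4 cells/mL with conjugate added at seeding, in medium with 2 mM aminoguanidine, for 48 h exposure. Growth was measured by MTT absorbance at 540 nm relative to untreated controls.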

L1210 [5] = test: In vitro 50% cell growth inhibition by the compound in L1210 cells with 5 mM DFMO addition; assay type: functional, cell-based; details: Mus musculus
Method in brief: (§4)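 L1210 cells were seeded at 5 × 10^4 cells/mL, and conjugate plus 5 mM DFMO were added at seeding with 2 mM aminoguanidine present. After 48 h, growth was read by MTT at 540 nm relative to DFMO-only controls.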

L1210 [6] = test: In vitro 25% cell growth inhibition by the compound in L1210 cells; assay type: functional; details: Mus musculus; method in brief: as §3
L1210 [7] = test: In vitro 25% cell growth inhibition by the compound in L1210 cells with 5 mM DFMO addition; assay type: functional; details: Mus musculus; method in brief: as §4
L1210 [8] = test: Inhibition of [14C]SPD uptake by the compound in 5 min initial rate transport assay in L1210 cells; assay type: functional, cell-based, Mus musculus
L1210 [9] = test: Cellular uptake of conjugates in L1210 cells (control) at a concentration of 0.5 uM (+/-15% SEM); assay type: functional, cell-based; details: Mus musculus
Method in brief: (§5)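 L1210 cells were seeded at 2 × 10^5 cells/mL with conjugate added at seeding, in medium containing 2 mM aminoguanidine, and cultured 24 h. Washed cells were extracted in 0.2 N HClO4/2 M NaCl for 16 h at 4 °C. Intracellular conjugate was quantified by fluorimetry and expressed as nmol/mg protein. Mean of three determinations (±15%).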

L1210 [10] = test: Cellular uptake of conjugates in L1210 cells (control) at a concentration of 1 uM (+/-15% SEM); assay type: functional, cell-based; details: Mus musculus; method in brief: as §5
L1210 [11] = test: Cellular uptake of conjugates in L1210 cells (control) at a concentration of 2 uM (+/-15% SEM); assay type: functional, cell-based; details: Mus musculus; method in brief: as §5
L1210 [12] = test: Cellular uptake of conjugates in L1210 cells in presence of 500 uM SPD at a concentration of 0.5 uM (+/-15% SEM); assay type: functional, cell-based; details: Mus musculus
Method in brief: (§6)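 Same as the L1210 uptake assay: seeded at 2 × 10^5 cells/mL, conjugate plus 500 μM spermidine added together at seeding, 24 h exposure. Extraction in HClO4/NaCl, fluorimetric quantitation, normalized to protein. Mean of three determinations (±15%).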

L1210 [13] = test: Cellular uptake of conjugates in L1210 cells in presence of 500 uM SPD at a concentration of 1 uM (+/-15% SEM); assay type: functional, cell-based; details: Mus musculus; method in brief: as §6
[14] = Ratio of cellular uptake in CHO cells to that of CHO-MG cells.; assay type: functional
CHO [15] = test: In vitro 50% cell growth inhibition by the compound in CHO cells; assay type: functional, cell-based; details: Cricetulus griseus; method in brief: as §2
L1210 [16] = test: Cellular uptake of conjugates in L1210 cells pretreated with 5 mM DFMO at a concentration of 2 uM (+/-15% SEM); assay type: functional, cell-based; details: Mus musculus
Method in brief: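 L1210 cells were seeded at 10^5 cells/mL in medium with 5 mM DFMO, and conjugates were added 24 h later. Cells were harvested after a further 24 h, extracted in 0.2 N HClO4/2 M NaCl and assayed by fluorimetry, expressed per mg protein. Mean of three determinations (±15%).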

Compound | Concentration for 50% ethidium displacement from DNA (C50) (Nucleic Acid) [nM] | Uptake (nM (mg of protein)-1) (CHO [1]) | IC50 (CHO-MG [2]) [nM] | Uptake (nM (mg of protein)-1) (CHO-MG [3]) | IC50 (L1210 [4]) [nM] | IC50 (L1210 [5]) [nM] | IC25 (L1210 [6]) [nM] | IC25 (L1210 [7]) [nM] | Ki (L1210 [8]) [nM] | Uptake (nM (mg of protein)-1) (L1210 [9]) | Uptake (nM (mg of protein)-1) (L1210 [10]) | Uptake (nM (mg of protein)-1) (L1210 [11]) | Uptake (nM (mg of protein)-1) (L1210 [12]) | Uptake (nM (mg of protein)-1) (L1210 [13]) | Ratio [14] | IC50 (CHO [15]) [nM] | CC50 (Nucleic Acid) [nM] | Uptake (nM (mg of protein)-1) (L1210 [16])
c1ccc2nc3ccccc3cc2c1 | 142000 |  |  |  |  |  |  |  |  |  |  |  |  |  |  |  |  | 
Cl.NCCCNCCCCNCCCNCCCCN=c1c2ccccc2[nH]c2ccccc12 | 110 | 0.081 | 7200 | 0.026 | 2300 | 600 | 1100 | 160 | 83 | 0.193 | 0.362 | 0.491 | 0.094 | 0.28 | 3.1 | 2300 |  | 
NCCCNCCCCNCCCN |  |  |  |  |  |  |  |  |  |  |  |  |  |  |  |  | 6800 | 
Cl.NCCCNCCCCNCCCNCCCCCNc1c2ccccc2nc2ccccc12 | 110 | 0.21 | 4000 | 0.061 | 1400 | 700 | 400 | 200 | 135 |  |  | 0.51 |  |  | 3.4 | 1000 |  | 1.06
